The list is not random: actives were taken first. Their share in the collection is about 2.1%.
KLK5 inh = human KLK5 protease inhibitors, primary screen, biochemical, 1536-well; AID 873, 2007; inhibition, % at 5 µM; hit rate 0.59% among 210,000; recombinant hK5, fluorogenic AMC substrate cleavage; Kallikrein-5 (Homo sapiens), Q9Y337;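 active means inhibition of 40% or more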;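 further: 0% = enzyme controls without compound and 100% = no-enzyme blanks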
thrombin 1536 = human alpha-thrombin inhibitors, primary screen, counter-screen for coagulation protease inhibitor project, biochemical, 1536-well, fluorogenic AMC substrate; Prothrombin (Homo sapiens), P00734; Boc-VPR-AMC fluorogenic substrate cleavage; inhibition, % at 5 µM; hit rate 0.26% among 220,000;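 active means inhibition at or above 40%; inactive means inhibition below 40%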;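 further: 0% = enzyme with no compound and 100% = wells without enzyme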
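Material: Human alpha-thrombin protein | Buffer or medium: pH 7.5 Tris-saline with Tween 20 | Reagent: Boc-VPR-AMC substrate, 15 µM final | Schedule: Reaction at ambient temperature | Detection: AMC fluorescence at 355 nm excitation and 460 nm emission | Evaluation: Percent inhibition scaled between no-compound controls and no-enzyme blanks | Controls: no-compound enzyme wells and no-enzyme blanks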
PGE2 EP2 inh = human EP2 receptor antagonists, primary screen, TR-FRET cAMP, C6 glioma cells | C6 glioma cells expressing human EP2; cells stimulated with saturating PGE2 | inhibition, % at 25 µM | hit rate 0.52% among 260,000 | AID 1422, 2008;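 active means percent inhibition above 40 after rounding to a whole number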;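 further: rat C6 glioma host cells with rolipram phosphodiesterase inhibitor present; the protocol text gives 20 µM as final concentration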
FXIa inh = human FXIa protease inhibitors, primary screen, biochemical, 1536-well | purified FXIa, Boc-Glu-Ala-Arg-AMC fluorogenic substrate | hit rate 0.14% among 220,000 | Coagulation factor XI (Homo sapiens), P03951 | inhibition, % at 5 µM;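 active means inhibition of at least 40%; inactive means inhibition below 40%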;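 further: fluorescence of freed AMC excited at 355 nm; 0% = enzyme without compound and 100% = no enzyme blank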
Target sequence (P03951 19-387 limits assumed): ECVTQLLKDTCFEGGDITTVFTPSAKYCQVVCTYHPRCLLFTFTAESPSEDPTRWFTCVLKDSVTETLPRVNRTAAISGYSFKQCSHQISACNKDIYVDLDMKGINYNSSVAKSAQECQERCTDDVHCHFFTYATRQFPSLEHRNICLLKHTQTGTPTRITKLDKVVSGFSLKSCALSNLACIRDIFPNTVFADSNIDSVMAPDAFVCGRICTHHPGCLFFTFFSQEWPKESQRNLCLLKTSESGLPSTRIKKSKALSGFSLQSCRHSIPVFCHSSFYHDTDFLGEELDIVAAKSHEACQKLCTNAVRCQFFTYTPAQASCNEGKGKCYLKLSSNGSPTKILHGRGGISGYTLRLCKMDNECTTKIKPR
Target sequence (P03951 388-625 limits assumed): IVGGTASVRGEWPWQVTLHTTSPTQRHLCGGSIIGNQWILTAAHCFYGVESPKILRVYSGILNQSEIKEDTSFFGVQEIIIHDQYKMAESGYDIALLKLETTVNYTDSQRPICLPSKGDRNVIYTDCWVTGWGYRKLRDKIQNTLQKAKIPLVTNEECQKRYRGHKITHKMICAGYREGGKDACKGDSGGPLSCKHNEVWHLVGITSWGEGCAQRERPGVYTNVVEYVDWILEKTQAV
EP2 mod = EP2 receptor modulators, cAMP readout, primary screen, cell-based, HTRF cAMP, PGE2 stimulation. Prostaglandin E2 receptor EP2 subtype (Homo sapiens), P43116. EP2-expressing cells, cAMP HTRF FRET, PGE2 co-stimulation. hit rate 0.83% among 260,000. induction, % at 25 µM;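 active means compounds whose cAMP rise, as percent of the full-agonist control response, exceeds 60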;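 further: rat C6 glioma line stably carrying human EP2 under a CMV promoter; the protocol text gives 20 µM as final concentration; 100% = response of wells given 1 µM PGE2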
FXIIa inh = human FXIIa protease inhibitors, primary screen, biochemical, 1536-well. Coagulation factor XII (Homo sapiens), P00748. purified FXIIa, Boc-QGR-AMC fluorogenic substrate, 2 h. inhibition, % at 5 µM. hit rate 0.3% among 220,000; in the data active means inhibition above about 40%;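 further: 0% = enzyme with no compound and 100% = blank without enzyme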
The depositor's hits bear a star; · = not tested or not shown.

SMILES	KLK5 inh	thrombin 1536	PGE2 EP2 inh	FXIa inh	EP2 mod	FXIIa inh
CCC(=O)Nc1cccc(C(=O)/C=C/c2ccc(F)cc2)c1	-1	9	11	-1	-53	12
Nc1c(S(=O)(=O)O)cc(S(=O)(=O)O)c2ccc(N=Nc3ccccc3)c(O)c12	·	·	52*	·	1	·
O=S(=O)(CC(c1ccccc1)N1CCCCC1)c1ccc(Cl)cc1 (stereo unspecified)	48*	6	6	5	23	16
COc1ccc(NC(=O)C(=O)N2N=C3CCCCC3C2(O)C(F)(F)F)cc1 (stereo unspecified)	4	-1	10	0	61*	7
CCOC(=O)c1ccc(NC(=O)c2c(O)c3ccccc3n(CC)c2=O)cc1	·	·	1	·	13	·
O=C(Nc1ccccc1)c1sccc1Oc1ccc([N+](=O)[O-])cc1F	1	0	11	-2	63*	8
CCOC(=O)c1cc(-c2ccccc2)nc2ccc(C)cc12	-8	-3	4	-5	66*	1
COc1ccc(S(=O)(=O)N2CCC(C(=O)Nc3ccccc3SC)CC2)cc1	·	·	10	·	-89	·
CC(=O)c1ccc(NC(=O)/C(Cl)=C/c2ccccc2)cc1	34	19	3	57*	-25	33
COCCNC(=O)Cn1nc(C)n2c(cc3sc(C)cc32)c1=O	·	·	·	·	13	·
CCOc1ccccc1/C=C1\SC(N2CCN(CCC#N)CC2)=NC1=O	·	·	12	·	-103	·
CC1(C)Cc2ccccc2-c2nc3n(c(=O)c21)CCCS3	-1	-11	8	-3	64*	2
COc1ccc(Cl)cc1NC(=S)NNC(=O)C1(C)CC1(Cl)Cl (stereo unspecified)	13	2	4	6	-26	49*
COc1cc2c(cc1OC)CN(S(=O)(=O)c1ccc(C)cc1)CC2	·	·	6	·	31	·
COc1ccc(-c2cc(C(=O)c3c(N)n(C)c(=O)n(C)c3=O)c3ccccc3n2)cc1OC	20	10	4	39	-3	42*
Cc1ccc2nc(N3C(=O)C(O)=C(C(=O)c4ccc(C)o4)C3c3ccco3)sc2c1 (stereo unspecified)	·	·	49*	·	14	·
CN(NC1OC(=O)c2ccccc21)c1ncc(Cl)cc1C(F)(F)F (stereo unspecified)	35	14	11	16	-11	107*
CC(=O)Nc1ccc(NC(=O)CSc2nc(C3CCCCC3)nc3ccccc23)cc1	·	·	18	·	26	·
Cc1nc2ccc(S(=O)(=O)O)cc2[nH]1	·	·	14	·	13	·
Cc1cc2ccccc2n2c(=O)n(CC(C)NC(=O)c3cnn(C)c3C)nc12 (stereo unspecified)	·	·	6	·	-28	·
C=C1C(=O)C=C2CN(C(=O)c3ccccc3)[C@@](Cc3ccc(F)cc3)(C(=O)OC)[C@@H]12	-4	1	92*	5	-44	16
Cc1cc(Cl)ccc1Nc1sc(C(=O)c2cc3cc(Cl)ccc3o2)c(N)c1C#N	·	·	51*	·	-16	·
CN(C)c1cccc(C(=O)n2cc(C(=O)c3cc(F)ccc3O)cn2)c1	32	16	4	4	16	41*
N#CCn1cc(/C=C2\C(=O)NC(=O)N(c3ccc(Cl)cc3)C2=O)c2ccccc21	·	·	84*	·	-107	·
Cc1cc(C)cc(OCC(=O)N2CCCC2)c1	·	·	5	·	-8	·

Source: PubChem BioAssay
